Assay outcomes deposited in PubChem BioAssay by Broad Institute.
Rows were chosen to be rich in hits. Some 0.98% of all compounds tested hit in one or more screens of this group.
S100A4 MyoIIA: inhibitors of human S100A4 binding to myosin IIA peptide | inhibition, % at 10.7 µM | P26447 | S100A4/TAMRA-MyoIIA peptide fluorescence polarization | 360,000 tested, 0.14% active;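 active means mean inhibition of at least 70% across replicates, with every replicate also reaching that level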
Target sequence (P26447 whole entry, looked up): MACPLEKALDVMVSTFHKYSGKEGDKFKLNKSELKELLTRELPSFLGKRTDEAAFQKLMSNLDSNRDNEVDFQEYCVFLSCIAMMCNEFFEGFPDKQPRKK
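Material: S100A4 monomer protein | Medium: HEPES pH 7.2 with CaCl2, KCl, NaCl, DTT, Triton | Reagent: Labelled myosin peptide probe, 5 nM | Doses: One dose per compound | Times: 5 min incubation before reading | Benchmarks: Neutral control DMSO, positive control TFP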
Rtt109 Vps75: blocks Candida albicans Rtt109/Vps75 acetyltransferase activity; Q5AAJ8; 330,000 tested, 0.16% active; purified Rtt109/Vps75, ThioGlo CoA-SH fluorescence, 4 h; inhibition, % at 34.9 µM;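 active means inhibition of at least 50% in every replicate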
Target sequence (Q5AAJ8 whole entry, looked up): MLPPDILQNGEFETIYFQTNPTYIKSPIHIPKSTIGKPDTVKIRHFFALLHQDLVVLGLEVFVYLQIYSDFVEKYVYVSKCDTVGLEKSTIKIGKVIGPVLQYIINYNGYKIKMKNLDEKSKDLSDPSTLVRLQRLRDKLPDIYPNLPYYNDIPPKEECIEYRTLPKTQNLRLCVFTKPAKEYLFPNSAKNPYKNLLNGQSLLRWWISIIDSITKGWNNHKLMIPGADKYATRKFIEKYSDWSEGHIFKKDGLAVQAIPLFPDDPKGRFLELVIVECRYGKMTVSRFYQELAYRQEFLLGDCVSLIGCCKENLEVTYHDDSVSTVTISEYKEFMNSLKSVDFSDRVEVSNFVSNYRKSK
ERAP1 inh: ERAP1 (human) enzyme inhibition; recombinant ERAP1, Leu-AMC fluorescence, 60 min; inhibition, % at 10.7 µM; 340,000 tested, 0.15% active;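 active means mean replicate inhibition of at least 30%, or all replicates individually reaching that 30% level; inactive means mean below 30% and not every replicate reaching it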;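 further: 0% = neutral control wells and 100% = L-leucinethiol positive control wells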
Statin myotox sup: suppressors of simvastatin-induced myotoxicity in C2C12 myotubes | rescue of ATP level, % at 7.49 µM | AID 602340 | 330,000 tested, 0.78% active | ATP luminescence, 48 h; scaled: DMSO 0, geranylgeraniol control 100;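 active means mean ATP rescue above about 67%, or every replicate alone reaching that limit, limit read from the data, passing the limit was not always enough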;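 further: myotubes were challenged with 10 µM simvastatin during compound exposure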
PGC1a acetyl inh: modulators of PGC1a acetylation; inhibition, % at 15.6 µM; AID 651687; U2OS PGC1a acetylation, AlphaScreen anti-acetyl-lysine; with virally co-expressed GCN5 acetyltransferase; 350,000 tested, 0.17% active;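 active means every replicate shows inhibition of at least 40%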;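 further: 0% = neutral control wells and 100% = positive control wells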
Active calls of the source: *; i = inactive; . = no result shown.

SMILES | S100A4 MyoIIA | Rtt109 Vps75 | ERAP1 inh | Statin myotox sup | PGC1a acetyl inh
C[C@@H]1CCCCO[C@H](CN(C)C(=O)C2CCCCC2)[C@H](C)CN([C@H](C)CO)C(=O)c2cc(NC(=O)CCC(F)(F)F)ccc2O1 | 3 | . | -6 | . | 3
CC[n+]1c(/C=C/c2c[nH]c3ccccc23)ccc2cc(C)ccc21 | 129* | 84* | 14 | . | .
C[C@@H]1CN([C@H](C)CO)C(=O)Cc2cc(NC(=O)Cc3cn(C)c4ccccc34)ccc2O[C@@H]1CN(C)Cc1ccc(Cl)c(Cl)c1 | -2 | . | 0 | 69* | -11
Cc1nonc1OCCn1c([N+](=O)[O-])cnc1C | 14 | 53* | 17 | . | .
CCOC(=O)C1C(c2cc(OC)c(OC)c(OC)c2)NC(=S)NC1(O)C(F)(F)F (stereo not drawn) | . | -6 | . | 101* | -5
COc1ccc(-c2ccc(/C=N/NC(=O)Cc3nnc(N)s3)o2)cc1Cl | 4 | . | 1 | . | 57*
CCc1nc2c(c(=O)[nH]1)C1(CCCC1)Cc1ccccc1-2 | . | -2 | . | -32 | 0
COCC(=O)N1CC2(CCN(Cc3ccccc3Cl)CC2)c2c([nH]c3cc(OC)ccc23)[C@H]1CO | 85* | . | -1 | . | -4
CCn1cc([N+](=O)[O-])c(C(=O)NCc2ccc3c(c2)OCO3)n1 | 1 | -7 | 0 | 2 | 42*
O=C(Nc1ccc2c(c1)[C@H]1C[C@H](CC(=O)N3CCOCC3)O[C@H](CO)[C@H]1O2)NC1CCCC1 | -2 | . | 0 | 2 | 7
CC1CCc2c(sc(N)c2C(N)=O)C1 (stereo not drawn) | -1 | 50* | 2 | -16 | 7
O=c1c2ccccc2ncn1Cc1nc2ccccc2s1 | . | 0 | . | 114* | 7
Cc1nc2c(C(=O)NCc3ccco3)cnn2c(C)c1Cc1ccc(F)cc1Cl | . | -8 | . | 42 | 7
C=CC(=O)N1C/C(=C/c2ccc(F)cc2)C(=O)/C(=C\c2ccc(F)cc2)C1 | -3 | 4 | -1 | 17 | 83*
Cc1ccc(N(C(=O)c2csnn2)C(C(=O)NC2CCCCC2)c2ccccn2)cc1C (stereo not drawn) | 1 | -3 | 3 | 81* | 2
COc1ccccc1CCN=C(N)NS(=O)(=O)c1ccc(F)cc1 | 2 | 4 | 0 | . | 2
O=C(CN1CCOCC1)NCC[C@H]1CC[C@@H](NS(=O)(=O)c2ccc(Cl)cc2)[C@@H](CO)O1 | 5 | . | -1 | -13 | 4
O=C(C1=C(O)C(=O)N(CCN2CCOCC2)C1c1ccc(F)cc1)c1cc2ccccc2o1 (stereo not drawn) | 0 | 1 | -1 | 20 | 3
O=C(CN1C(=O)CCC1=O)Nc1ccc2c3c(cccc13)CC2 | . | -6 | . | 92* | 9
CCOC(=O)Cn1c(=O)c2c(nc3n2CCCN3Cc2ccccc2)n(C)c1=O | 2 | 6 | 3 | -4 | -9
CCOC(=O)c1[nH]c(C)c(C(=O)NC2CCCCC2)c1C | 0 | -12 | . | 2 | 1
CCC1S/C(=C(\C#N)C(=O)NCc2ccco2)N(c2ccc(F)cc2)C1=O (stereo not drawn) | . | 7 | . | 13 | 13
C[C@H](CO)N1C[C@H](C)[C@@H](CN(C)Cc2ccc(Oc3ccccc3)cc2)Oc2ccc(NC(=O)CCC(F)(F)F)cc2CC1=O | . | . | . | 93* | -5
CCOc1ccc(S(=O)(=O)NCCC(=O)Nc2ccncc2)cc1 | 36 | -5 | 0 | 5 | -4
Cc1cc(C(=O)Nc2cccc3c2O[C@H](CN(C)C(=O)Nc2ccc(F)cc2)[C@H](C)CN([C@@H](C)CO)C3=O)n(C)n1 | 2 | . | 0 | 6 | 5
SMILES | S100A4 MyoIIA | Rtt109 Vps75 | ERAP1 inh | Statin myotox sup | PGC1a acetyl inh
C[C@H](CO)N1C[C@H](C)[C@@H](CN(C)Cc2ccc(-c3ccccc3)cc2)Oc2ccc(NC(=O)Cn3cnnn3)cc2CC1=O | -12 | . | 0 | 89* | -2
CCCCSc1nc(C)cc(SCC(=O)N/N=C/c2cccc(OC)c2O)n1 | . | 8 | . | 126* | 16
COCc1nc2ccccc2n1Cc1ccc(Br)cc1 | . | 0 | . | 79* | -11
CCOC(=O)C(CC)(CC)C(=O)/C=C/c1ccc(Br)cc1 | . | 1 | . | -8 | 57*
Cc1ccc(C(=O)Nc2nc(-c3ccccn3)cs2)o1 | -3 | 1 | -3 | . | .
Cc1ccc(NC(=O)N2CCN(c3ccccn3)CC2)cc1 | -1 | 9 | 3 | 92* | 12
O=C(Oc1ccc(F)c(F)c1)c1ccc2c(=O)n3c(nc2c1)CCC3 | -1 | -10 | 4 | 8 | 9
CCOc1ccc(S(=O)(=O)NN)cc1 | . | -12 | . | 96* | -7
Cc1cc(C)nc(SCC(=O)Nc2ccc(Br)cn2)n1 | . | -1 | . | -12 | -1
CN1CCN(Cc2c(O)ccc3cc(-c4ccccn4)c(=O)oc23)CC1 | 0 | i | 112* | 2 | 0
